This note sets out measurements from PubChem BioAssay.

Active and inactive are the calls of the source.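 The calls were made as follows, unless noted: active = Her2 level under about 52% in both replicate screens, with viability over 70% of control (limit read from the data); inconclusive = Her2 under the limit in one screen only, or viability under 70%; inactive = Her2 level above the set limit.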

The nature of assay [1]: reducers of endogenous Her2 protein level, primary screen, SKBR3 breast tumor cells, AlphaScreen, ATP viability (AID 461).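 As to Her2 level: lower value means less Her2 protein in the cells.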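 As to viability: percent of carrier control wells set as 100% viability.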 The note with it: 18-24 h, measured here: SKBR3 viability, ATP luminescence, at 10 µM. (In general: In Alpha technology, singlet oxygen from a donor bead excites a nearby acceptor bead.)
Assay [2] addresses Receptor tyrosine-protein kinase erbB-2 (Homo sapiens) (UniProt P04626). The assay is described as above. As to conditions: 18-24 h, at 10 µM, stronger effect = lower value.
Assay [3] in a line: SK-BR-3 cell growth inhibitors, pilot screen, 24 h, human (AID 572;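 active = viability at or below 10% of carrier control in both of two separate runs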;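 also: compound exposure lasted between 18 and 24 h rather than exactly 24 h; 100% = carrier-treated control wells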). As to conditions: SK-BR-3 viability, CellTiter-Glo luminescence, at 10 µM, stronger effect = lower value. (In general: Cellular ATP, detected with luciferase, serves as a proxy for viable cell number.)
Assay [4] can be described thus: HUVEC growth inhibition – cell-based, human, primary screen (AID 575;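 active = viability at or below 30% in both replicate assays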;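 also: 100% = median of untreated cell wells with 0.1% DMSO on each plate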). The note with it: HUVEC proliferation, CellTiter-Glo luminescence, 72 h; at 10 µM; stronger effect = lower value. In short, it runs like this:
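Timing: 72 h treatment at 37 °C; material: HUVEC primary cells; technique: CellTiter-Glo luminescence measuring cellular ATP; controls: vehicle and MePR control wells; measure: percent of median DMSO-control luminescence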

Assay [5] can be described thus: growth inhibitors of H69AR lung tumor, primary screen, human, duplicate replicates (AID 580;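 active = viability at or under a set limit in both replicates, limit being median viability minus 3 SD, cut at about 48% in these data, passing the limit was not always enough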;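 also: 100% = mean luminescence of untreated wells and 0% = no signal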). The note with it: H69AR lung tumor cells viability, ATP luminescence, 72 h; at 10 µM; stronger effect = lower value.
Assay [6] is described as follows: reversal of MRP1-mediated doxorubicin resistance, pilot screen, H69AR cells, doxorubicin co-treatment (AID 601;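 active = viability loss from added drug above about 55%, and viability with drug at most 40%, in both replicates, limit read from the data, passing the limit was not always enough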). The note with it: CellTiter-Glo, 72 h, at 10 µM; for differential viability (reversal): stronger effect = higher value.
Assay [7] in a line: 384-well plate pilot, post-Golgi transport modulator project, inhibition of yeast transport mutant growth (AID 636; in the data active = inhibition above about 31%). As to conditions: absorbance 615 nm, about 18 h, stronger effect = higher value.
A short description of assay [8]: growth suppression of yeast trafficking mutant, preliminary HTS, modulators of trafficking downstream of Golgi apparatus project, 1536-format plate, OD 615 nm (AID 637; in the data active = inhibition above about 30%). The note with it: yeast transport mutant growth, absorbance 615 nm, 18 h; stronger effect = higher value.
[9] abbreviates: H69AR cells + 2 uM doxorubicin, measured here: viability with 2 uM doxorubicin, stronger effect = lower value.
Where [10] appears, read: H69AR cells, compound alone cytotoxicity.

Chain of Receptor tyrosine-protein kinase erbB-2 (Homo sapiens) (P04626 whole entry, looked up): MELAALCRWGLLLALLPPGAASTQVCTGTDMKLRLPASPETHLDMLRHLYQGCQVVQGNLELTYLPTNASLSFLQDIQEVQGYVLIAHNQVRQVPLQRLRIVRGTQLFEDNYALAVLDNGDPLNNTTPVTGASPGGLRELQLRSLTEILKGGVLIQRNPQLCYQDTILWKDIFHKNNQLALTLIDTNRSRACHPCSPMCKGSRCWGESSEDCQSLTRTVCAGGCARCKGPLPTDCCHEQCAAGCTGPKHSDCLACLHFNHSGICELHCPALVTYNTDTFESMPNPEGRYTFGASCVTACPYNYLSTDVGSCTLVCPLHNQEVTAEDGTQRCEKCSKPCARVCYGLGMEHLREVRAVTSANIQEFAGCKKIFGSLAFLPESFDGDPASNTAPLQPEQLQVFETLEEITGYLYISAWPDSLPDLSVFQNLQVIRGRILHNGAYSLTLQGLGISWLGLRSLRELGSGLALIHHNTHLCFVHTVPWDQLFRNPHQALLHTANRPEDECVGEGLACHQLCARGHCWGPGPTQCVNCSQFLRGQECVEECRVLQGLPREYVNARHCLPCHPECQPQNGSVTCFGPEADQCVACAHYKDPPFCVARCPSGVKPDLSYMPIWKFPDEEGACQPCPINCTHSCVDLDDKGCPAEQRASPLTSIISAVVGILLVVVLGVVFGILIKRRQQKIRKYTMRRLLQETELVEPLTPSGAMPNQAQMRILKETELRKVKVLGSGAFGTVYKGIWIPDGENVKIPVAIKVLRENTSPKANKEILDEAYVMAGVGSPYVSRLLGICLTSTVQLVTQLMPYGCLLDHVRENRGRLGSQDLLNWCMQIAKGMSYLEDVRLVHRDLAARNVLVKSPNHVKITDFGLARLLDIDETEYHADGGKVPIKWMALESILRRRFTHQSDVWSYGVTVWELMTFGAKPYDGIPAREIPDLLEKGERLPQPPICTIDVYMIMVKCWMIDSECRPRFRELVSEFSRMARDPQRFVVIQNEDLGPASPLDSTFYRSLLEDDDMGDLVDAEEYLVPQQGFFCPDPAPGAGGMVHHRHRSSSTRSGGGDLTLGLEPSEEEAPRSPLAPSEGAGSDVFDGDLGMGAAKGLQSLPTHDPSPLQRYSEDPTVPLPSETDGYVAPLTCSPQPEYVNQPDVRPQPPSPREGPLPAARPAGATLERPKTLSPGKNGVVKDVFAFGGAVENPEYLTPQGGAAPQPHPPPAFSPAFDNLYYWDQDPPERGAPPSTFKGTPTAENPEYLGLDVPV

By viability is commonly meant a read-out of living cells in per cent, often relative to untreated cells. By inhibition is commonly meant the change of the read-out against control, counted positive when it falls. With `COC(=O)c1cccc(S(=O)(=O)N2CCN(c3nc4ccccc4s3)CC2)c1`, the viability was 83% in assay [1]; 83% (inactive) in assay [3]; 87.8% (inactive) in assay [4]; 81% (inactive) in assay [5]; 72.3% in assay [6] (setting [9]); 81% in assay [6] (setting [10]). Besides, in assay [2], the Her2 level was 92.5% (inactive). The differential viability (reversal) in assay [6] (H69AR cells + 2 uM doxorubicin) is 8.71% (inactive). Moreover, the inhibition in assay [7] was 0.67% (inactive); in assay [8], -2.42% (inactive).
`CCC(Sc1ccc(C(=O)O)cc1)C(=O)O` (stereo not given): the viability is 86.5% in assay [1]; 86.5% (inactive) in assay [3]; 95.2% (inactive) in assay [4]; 93.9% (inactive) in assay [5]; 90.2% in assay [6] (setting [9]); 93.9% in assay [6] (setting [10]). Besides, the Her2 level in assay [2] was 96% (inactive). The differential viability (reversal) in assay [6] (H69AR cells + 2 uM doxorubicin) is 3.74% (inactive). Besides, the inhibition in assay [7] is -1.97% (inactive); in assay [8] it was -10% (inactive).
Turning to `Cn1c(=O)c2c3c(sc2n2c(SCc4ccccc4)nnc12)CCCC3`, the viability in assay [1] was 77%; in assay [3], 77% (inactive); in assay [4], 88.8% (inactive); in assay [5] it was 87.5% (inactive); in assay [6] (setting [9]) it was 78.4%; in assay [6] (setting [10]) it was 87.5%. Further, in assay [2], the Her2 level was 91.5% (inactive). Moreover, the differential viability (reversal) in assay [6] (H69AR cells + 2 uM doxorubicin) was 9.04% (inactive). Moreover, the inhibition in assay [7] was -2.93% (inactive); in assay [8] it was -1.75% (inactive).
As to `Cn1c(=O)[nH]c(=O)c2[nH]c(NCCCN3CCOCC3)nc21`, the viability was 93.5% in assay [1]; 93.5% (inactive) in assay [3]; 92.1% (inactive) in assay [4]; 101% (inactive) in assay [5]; 85% in assay [6] (setting [9]); 101% in assay [6] (setting [10]). For the same compound, in assay [2], the Her2 level was 85.5% (inactive). Besides, the differential viability (reversal) in assay [6] (H69AR cells + 2 uM doxorubicin) is 16.1% (inactive). Moreover, the inhibition in assay [7] was -2.47% (inactive); in assay [8] it was -0.79% (inactive).
`CC(C)(C)n1nnnc1CN1CCC(NC(=O)NC2CCCCC2)CC1`: the viability in assay [1] was 95%; in assay [3], 95% (inactive); in assay [4], 97% (inactive); in assay [5], 106% (inactive); in assay [6] (setting [9]), 91.3%; in assay [6] (setting [10]) it was 106%. Also, in assay [2], the Her2 level was 72% (inactive). Besides, in assay [6] (H69AR cells + 2 uM doxorubicin), the differential viability (reversal) was 15.1% (inactive). The inhibition in assay [7] was -5.53% (inactive); in assay [8], -2.5% (inactive).
`COc1cc(NC(=O)Cc2cccs2)ccc1-n1cnnn1`: the viability in assay [1] is 97%; in assay [3], 97% (inactive); in assay [4], 97% (inactive); in assay [5] it was 102% (inactive); in assay [6] (setting [9]) it was 94.4%; in assay [6] (setting [10]), 102%. In addition, the Her2 level in assay [2] was 95.5% (inactive). In assay [6] (H69AR cells + 2 uM doxorubicin), the differential viability (reversal) is 7.88% (inactive). Besides, the figures for the inhibition in assay [7] and in assay [8] were -6.13% (inactive) and 1.29% (inactive), respectively.
For `COc1ccccc1NC(=O)c1ccc(COc2ccccc2OC)o1`, the viability in assay [1] is 95.5%; in assay [3], 95.5% (inactive); in assay [4] it was 87.6% (inactive); in assay [5], 97.2% (inactive); in assay [6] (setting [9]) it was 91.3%; in assay [6] (setting [10]), 97.2%. In assay [2], the Her2 level is 97% (inactive). Moreover, the differential viability (reversal) in assay [6] (H69AR cells + 2 uM doxorubicin) was 5.99% (inactive). For the same compound, the inhibition in assay [7] is -6.27% (inactive); in assay [8] it was 0% (inactive).
Turning to `Cc1cc(-n2c(C)cc(C(=O)CSc3nc4ccccc4c(=O)n3Cc3ccco3)c2C)no1`, the viability in assay [1] is 105%; in assay [3], 105% (inactive); in assay [4], 92.2% (inactive); in assay [5], 93.8% (inactive); in assay [6] (setting [9]) it was 89.7%; in assay [6] (setting [10]) it was 93.8%. Also, the Her2 level in assay [2] is 83.5% (inactive). Besides, the differential viability (reversal) in assay [6] (H69AR cells + 2 uM doxorubicin) is 4.09% (inactive). For the same compound, the inhibition was -6.8% (inactive) in assay [7] and -1.43% (inactive) in assay [8].
Take `CN(CCC#N)C(=O)COC(=O)c1ccc(Cl)c(S(N)(=O)=O)c1`: the viability was 104% in assay [1]; 104% (inactive) in assay [3]; 106% (inactive) in assay [4]; 95.9% (inactive) in assay [5]; 88.8% in assay [6] (setting [9]); 95.9% in assay [6] (setting [10]). Also, in assay [2], the Her2 level is 97.5% (inactive). Also, in assay [6] (H69AR cells + 2 uM doxorubicin), the differential viability (reversal) was 7.13% (inactive). The inhibition was -4.93% (inactive) in assay [7] and 3.71% (inactive) in assay [8].
Turning to `CCOc1ccc(C(c2nnnn2Cc2ccccc2)N2CCN(C(=O)c3ccco3)CC2)cc1` (stereo not given), the viability in assay [1] is 92.5%; in assay [3] it was 92.5% (inactive); in assay [4], 85.8% (inactive); in assay [5], 98.3% (inactive); in assay [6] (setting [9]) it was 103%; in assay [6] (setting [10]), 98.3%. Further, the Her2 level in assay [2] is 106% (inactive). Further, the differential viability (reversal) in assay [6] (H69AR cells + 2 uM doxorubicin) was -4.47% (inactive). Moreover, the inhibition in assay [7] was 0.53% (inactive); in assay [8] it was -1.9% (inactive).
As to `CCCC(c1nnnn1Cc1ccc(OC)cc1)N1CCN(c2ccccc2OC)CC1` (stereo not given), the viability was 103% in assay [1]; 103% (inactive) in assay [3]; 92.4% (inactive) in assay [4]; 90% (inactive) in assay [5]; 95.7% in assay [6] (setting [9]); 90% in assay [6] (setting [10]). Moreover, the Her2 level in assay [2] was 112% (inactive). Also, in assay [6] (H69AR cells + 2 uM doxorubicin), the differential viability (reversal) was -5.73% (inactive). Besides, the inhibition in assay [7] was -2.47% (inactive); in assay [8], -2.3% (inactive).
As for `CC(C(=O)NCCCN1CCOCC1)n1cccc1C(=O)c1ccccc1` (stereo not given), the viability was 90% in assay [1]; 90% (inactive) in assay [3]; 97.4% (inactive) in assay [4]; 95% (inactive) in assay [5]; 89.3% in assay [6] (setting [9]); 95% in assay [6] (setting [10]). Also, the Her2 level in assay [2] is 76.5% (inactive). Also, the differential viability (reversal) in assay [6] (H69AR cells + 2 uM doxorubicin) was 5.71% (inactive). Moreover, the inhibition in assay [7] is -2.37% (inactive); in assay [8], 0% (inactive).
For the compound `COc1ccc(OC)c(NC(=O)CS(=O)(=O)Cc2nc(-c3ccccc3C)oc2C)c1`, the viability in assay [1] was 97.5%; in assay [3] it was 97.5% (inactive); in assay [4], 66.1% (inactive); in assay [5] it was 94.4% (inactive); in assay [6] (setting [9]) it was 96.6%; in assay [6] (setting [10]) it was 94.4%. Moreover, the Her2 level in assay [2] was 97.5% (inactive). In assay [6] (H69AR cells + 2 uM doxorubicin), the differential viability (reversal) was -2.23% (inactive). Further, the inhibition in assay [7] is -2.8% (inactive); in assay [8], 6.83% (inactive).
Regarding `CC1CCc2cc(F)cc3c(O)c(C(=O)NCC4CCCO4)c(=O)n1c23` (stereo not given), the viability in assay [1] is 93.5%; in assay [3], 93.5% (inactive); in assay [4], 80.8% (inactive); in assay [5], 85.6% (inactive); in assay [6] (setting [9]), 94.2%; in assay [6] (setting [10]), 85.6%. In addition, in assay [2], the Her2 level is 94% (inactive). Also, in assay [6] (H69AR cells + 2 uM doxorubicin), the differential viability (reversal) was -8.57% (inactive). In addition, the inhibition was 0.66% (inactive) in assay [7] and -9.84% (inactive) in assay [8].
